Measured values gathered from unrelated publications.
Each line is one published result; the experiments were not run side by side.
Target: Interleukin-1 receptor-associated kinase 1 (IRAK1, Homo sapiens, UniProt P51617)

| Compound | test | setting | endpoint | result |
| --- | --- | --- | --- | --- |
| CC(C)(O)[C@H]1CC[C@H](Nc2ccc3ncc(-c4cccc(C(F)(F)F)c4)n3n2)CC1 | enzyme activity, inhibitor | 1 µM | remaining activity | 87.1% |
| COc1cc(-c2cc(-c3ccc(N4CCNCC4)cc3)cnc2C)cc(OC)c1OC | enzyme activity, inhibitor | 1 µM | inhibition | 1% |
| Cc1sc(C(=O)NC2COC2)cc1-n1cc(NC(=O)Nc2c(F)cccc2Cl)cn1 | enzyme activity, inhibitor | 10 µM | remaining activity | 79.9% |
| CCCCNc1ncc2c(-c3ccc(F)cc3)nn(C[C@H]3CC[C@H](N)CC3)c2n1 | target engagement in cells, inhibitor, chemoproteomics | 20 mM | inhibition | 51.5% |
| CNC(=O)c1cc(Oc2ccc(NC(=O)Nc3ccc(Cl)c(C(F)(F)F)c3)cc2)ccn1 | enzyme activity, inhibitor | 0.3 µM | inhibition | -4% |
| FC(F)(F)Oc1cccc(-c2cnc3ccc(-c4ccncc4)nn23)c1 | enzyme activity, inhibitor, radiometric | 5 µM | activity vs control | 24% |
| NS(=O)(=O)c1cc(NC(=O)C2(c3ccccc3Cl)CC2)ccc1Oc1cccc(Cl)c1 | cell-free assay, competition with immobilised ligand | 1 µM | remaining binding | 79% |
| Cc1ccc(Nc2nccc(N(C)c3ccc4c(C)n(C)nc4c3)n2)cc1S(N)(=O)=O | enzyme activity, inhibitor | 0.3 µM | inhibition | -6% |
| COc1cc(Nc2cnc(C#N)c(O[C@H](C)CN(C)C)n2)ncc1-c1cnn(C)c1 | enzyme activity, inhibitor, radiometric | 10 µM | remaining activity | 9% |
| CCCS(=O)(=O)Nc1ccc(F)c(C(=O)c2c[nH]c3ncc(-c4ccc(Cl)cc4)cc23)c1F | enzyme activity, inhibitor | 1 µM | inhibition | < 10% |
| COc1ccc2c(c1)O[C@H](c1ccc(OC)c(OC)c1)C[C@@H]2NC(=O)C1(c2ccc3c(c2)OC(F)(F)O3)CC1 | cell-free assay, competition with immobilised ligand | 1 µM | remaining binding | 93% |
| COc1cccc2c(NCc3ccccc3)nc(-n3c(N)nc4ccccc43)nc12 | target engagement in cells, inhibitor, chemoproteomics | 20 mM | inhibition | -2.2% |
| CCN(CC)CCNC(=O)c1c(C)[nH]c(/C=C2\C(=O)Nc3ccc(F)cc32)c1C | enzyme activity, inhibitor | 0.3 µM | inhibition | 31% |
| CNC(=O)Nc1ccc2c(c1)CC[C@@]21OC(=O)N(CC(=O)N(Cc2ccc(F)cc2)[C@@H](C)C(F)(F)F)C1=O | cell-free assay, competition with immobilised ligand | 1 µM | remaining binding | 71% |
| CC(C)(C)c1nc(-c2cccc(NS(=O)(=O)c3c(F)cccc3F)c2F)c(-c2ccnc(N)n2)s1 | enzyme activity, inhibitor, radiometric | 1 µM | remaining activity | 84% |
| CCCOc1ccc(OC)c(F)c1C(=O)c1ccc(C(=O)N[C@@H]2CNC[C@H]2NC(=O)c2ccc3[nH]ncc3c2)cc1 | enzyme activity, inhibitor | 10 µM | remaining activity | 49% |
| CC/C(=N\NC(=O)NCc1cccc(O)c1)c1ccc(O)c(C)c1O | enzyme activity, inhibitor | 0.1 µM | inhibition | -0.6% |
| N#CCCc1ccc2c(c1)-c1[nH]c3ccc([N+](=O)[O-])cc3c1CC(=O)N2 | cell-free assay | 0.5 µM | remaining signal | 74.9% |
| Cc1ccc(NC(=O)c2ccc(C)c(C(F)(F)F)c2)cc1C#Cc1nn(C2CCC(O)CC2)c2ncnc(N)c12 (centres unmarked) | cell-free assay | 10 µM | remaining signal | 30% |
| CCCOc1ccc([C@@H]2[C@@H](C(=O)O)[C@H](c3ccc4c(c3)OCO4)CN2CC(=O)Nc2c(CC)cccc2CC)cc1 | cell-free assay, competition with immobilised ligand | 1 µM | remaining binding | 96% |
| O=C(Nc1cnn(-c2csc(C(=O)NC3COC3)c2)c1)Nc1c(F)cccc1Cl | enzyme activity, inhibitor | 5 µM | remaining activity | 107% |
| CN(C)CC#Cc1ccc(OCCCc2sc(N3CCc4cccc(C(=O)Nc5nc6ccccc6s5)c4C3)nc2C(=O)O)c(F)c1 | cell-free assay, competition with immobilised ligand | 1 µM | remaining binding | 100% |
| COc1cc(Cl)c(C(=O)N[C@@H](CN[C@H]2CC[C@@H](N)CC2)Cc2ccc(C#N)cc2)cc1-c1ccc(CN[C@H](C)c2ccc(C)cc2)o1 | enzyme activity, inhibitor | 1 µM | remaining activity | 97% |
| CS(=O)(=O)c1cc(C2(NC(=O)c3cncc4c3cnn4-c3ccc(F)cc3)CC2)ccn1 | cell-free assay, competition with immobilised ligand | 1 µM | remaining binding | 87% |
| CN(C)C1CCN(CC#Cc2nn(C3CCCC3)c3nc(NCc4ccccc4)ncc23)C1 (centres unmarked) | enzyme activity, inhibitor, FRET | 0.1 µM | inhibition | 6% |
| c1ccc(N2CCN(Cc3nc4ccccc4[nH]3)CC2)nc1 | binding, competition with immobilised ligand | 1 µM | remaining binding | 100% |
| Oc1cccc(-c2nc(N3CCOCC3)c3oc4ncccc4c3n2)c1 | cell-free assay | 0.5 µM | remaining signal | 84.2% |
| COCCOc1nc(-c2ccc(Cl)nc2)nc2c1CN(C(=O)c1ncn3ccccc13)CC2 | cell-free assay, competition with immobilised ligand | 0.1 µM | remaining binding | 100% |
| COc1ccc(COc2ccc(Cc3cnc(N)nc3N)cc2OC)cc1 | cell-free assay | 0.5 µM | remaining signal | 123% |
